pIC50: −log10 of the molar value.
Test system: E. coli BW25113 ΔtolC growth inhibition, OD615
Assay: growth inhibitors of E. coli tolC mutant, dose response, strain BW25113 ΔtolC::kan (AID 617)
Procedure, shortened: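 System: E. coli BW25113 ΔtolC::kan bacteria. Amount: 1:1000 diluted subculture inoculum. Medium: LB broth supplemented with kanamycin at 50 µg/mL. Compound dosing: serial dilution series of compound. Schedule: 20 h exposure at 37 °C. Detection: OD615. Measure: IC50 of bacterial growth inhibition. Benchmarks: chloramphenicol control, 30 µM final.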

| SMILES | pIC50 |
| --- | --- |
| Cc1ccc(NC(=O)c2ccccc2O)cc1 | 4.80 |
| CCN(C(=O)c1ccc(C(C)(C)C)cc1)c1nnc(Cn2nnc3ccccc32)s1 | 4.32 |
| COCc1nnc(NC(=O)c2ccc(S(=O)(=O)N(C)C3CCCCC3)cc2)o1 | 5.39 |
| Cc1cc(SCC#N)n2nc(C)c(-c3ccccc3)c2n1 | 4.31 |
| CCn1c(SC)nnc1-c1sc2cc(Cl)ccc2c1Cl | 4.94 |
| CC1CCN(S(=O)(=O)c2cccc(C(=O)NCc3cccs3)c2)CC1 | 4.48 |
| CCOc1ccc(Nc2cc(C)nc(-n3nc(C)cc3C)n2)cc1 | 5.38 |
| Cc1ccc(OCc2nc(C#N)c(N3CCN(Cc4ccccc4)CC3)o2)cc1 | 4.89 |
| Cn1nc(-c2ccc(N3CCOCC3)c(NC(=O)COc3ccccc3)c2)c2ccccc2c1=O | 5.06 |
| COC(=O)c1c(NC(=O)c2ccc(C)o2)sc2c1CCCCC2 | 4.55 |
| Cc1c(-c2nc(N)nc(Nc3ccccc3)n2)oc2ccccc12 | 4.91 |
| CCOC(=O)C1CN(c2cc3c(cc2F)c(=O)c(C(=O)O)cn3CC)OC1C(=O)OCC (configuration not stated) | 6.09 |
| C(=C\c1ccccc1)/CN1CCN(c2ncnc3c2oc2ccccc23)CC1 | 4.99 |
| CCCCNc1cc(C)nc(NCc2ccccc2)n1 | 5.11 |
| O=C(Nc1ccn(Cc2ccc(Cl)cc2)n1)c1ccc2c(c1)OCO2 | 5.14 |
| CCOc1ccc(OCCSc2nnnn2C2CCCCC2)cc1 | 4.84 |
| CCOC(=O)c1cn(CC)c2cc(N3CCCCC3)c(F)cc2c1=O | 5.47 |
| CC1CCc2c(C(=O)Oc3cccc(-n4cnnn4)c3)csc2C1 (configuration not stated) | 4.69 |
| Nc1nncn1C(=O)CCCN1C(=O)c2ccccc2C1=O | 4.90 |
| COc1ccc(/C=N/n2c(SC)nnc2-c2ccccc2)cc1C | 4.78 |
| COc1ccc(C(C(O)C(=O)c2c[nH]c3ccccc23)N2CCN(c3ccccc3)CC2)cc1 (configuration not stated) | 5.12 |
| Cc1cccc(Cn2c(=O)n(Cc3ccco3)c(=O)c3ccccc32)c1 | 5.17 |
| CC(C)(C)c1ccc(-c2nnc(SCCC#N)n2C2CCCC2)cc1 | 4.80 |

| SMILES | pIC50 |
| --- | --- |
| CCCc1cc(C(=O)Cc2ccc(C(=O)OCC)o2)c(O)cc1O | 4.73 |
| CCOc1cc(C)c(Cl)cc1S(=O)(=O)n1nnc2ccccc21 | 4.93 |
| CC(=O)Nc1nc2ccccc2n1Cc1ccccc1C | 4.74 |
| O=S(=O)(Nc1ccc2oc(-c3ccccc3)nc2c1)c1ccccc1 | 5.03 |
| COc1cccc(NC(=O)Nc2nnc(N3CCCCC3C)s2)c1 (configuration not stated) | 5.07 |
| CCCN(CCC)c1nc2ccccc2nc1C(C#N)C(=O)OCCOC (configuration not stated) | 4.80 |
| c1ccc(-c2nc(CSc3nnc(-c4cccs4)o3)cs2)cc1 | 5.00 |
| COc1cc2c3c(c1)C1(C(=O)N3C(C)(C)C=C2C)C(C#N)=C(N)Oc2cc(O)ccc21 (configuration not stated) | 5.18 |
| O=c1n(Cc2ccc(Cl)cc2)c2sc3c(c2c2ncnn12)CCCC3 | 5.13 |
| CCn1nc(-c2cccs2)nc2c(=O)n(C)c(=O)nc1-2 | 5.72 |
| CCOC(=O)c1c(C)oc2ccc(NS(=O)(=O)c3ccc4c5c(cccc35)C(=O)N4)cc12 | 4.79 |
| N#Cc1c(NC(=O)c2ccc(Br)o2)n(-c2ccccc2)c2nc3ccccc3nc12 | 4.82 |
| CCCc1nc(SCC(=O)N2CCCc3ccccc32)c2c(=O)n(C)c(=O)n(C)c2n1 | 4.94 |
| O=c1c2ccccc2n(Cc2ccc(F)cc2)c(=O)n1C1CCCC1 | 5.03 |
| O=C(CSc1ncnc2c1oc1ccccc12)N1CCCc2ccccc21 | 4.82 |
| O=C(c1ccccc1CCc1ccccc1)N1CCN(c2ccccn2)CC1 | 5.08 |
| Cc1nc2c(C(=O)NCCC3=CCCCC3)c[nH]n2c(=O)c1Cl | 5.08 |
| Oc1ccc(-c2[nH]ncc2-c2ccc(Cl)cc2)c(O)c1 | 4.95 |
| N#C/C(=C\C1CC=CCC1)c1nc2ccccc2[nH]1 (configuration not stated) | 4.43 |
| Cc1ccc(C)c(SCC(=O)Nc2nnc(-c3ccccc3)o2)c1 | 5.33 |
| CCS(=O)(=O)n1nc(-c2ccccc2)nc1SCc1ccccc1 | 4.80 |
| CCCC1=C(C(=O)OCC)C(c2cc(Cl)cc(OC)c2OCC(=O)OCC)NC(=O)N1 (configuration not stated) | 4.61 |
| Cc1cc(N2CCN(c3ccccc3)CC2)nc(-c2ccccc2)n1 | 4.84 |

| SMILES | pIC50 |
| --- | --- |
| Cc1nn(-c2ccccc2)c2sc(C(=O)N(CC(=O)NC(C)(C)C)Cc3ccco3)cc12 | 4.62 |
| CNc1nc(Nc2ccc(C(C)=O)cc2)nc(OC(C(F)(F)F)C(F)(F)F)n1 | 4.70 |
| Cc1onc(-c2ccccc2)c1C(=O)Nc1nnc(COc2ccc(Cl)cc2)s1 | 5.52 |
| c1ccc(CSc2nnc(-c3ccco3)c(-c3ccco3)n2)cc1 | 4.96 |
| CC1=CC(C)(C)N2C(=O)C3(SCC(=O)N3c3ccc(O)cc3)c3cc(C)cc1c32 (configuration not stated) | 4.93 |
| CSc1nc(N2CCOCC2)c2c3c(sc2n1)CCCC3 | 4.92 |
| CCOc1ccccc1N1CCN(Cc2ccc(Br)s2)CC1 | 4.58 |
| O=S(=O)(c1ccccc1)c1nc(-c2ccco2)oc1N1CCCCCC1 | 4.95 |
| Clc1ccc2nc(CN3CCCc4ccccc43)cn2c1 | 4.59 |
| CCCCC(=O)Nc1cccc(-c2nnc(-c3ccccc3)o2)c1 | 4.77 |
| Cc1nnc(SC(=O)N2c3ccccc3Sc3ccccc32)s1 | 4.83 |
| COc1ccc(OCC(O)Cn2c(=N)n(Cc3ccccc3)c3ccccc32)cc1 (configuration not stated) | 4.62 |
| CCC(=O)N1CCN(c2cc3c(cc2F)c(=O)c(C(=O)O)cn3CC)CC1 | > 6.70 |
| CCCCC(=O)c1c(O)c2ccccc2oc1=O | 5.13 |
| CCOc1ccc2nc(NC(=O)CN3CCC(n4nnc5cc(F)ccc54)CC3)sc2c1 | 4.81 |
| C=CCn1c(SCC(O)Cn2c3ccccc3c3ccccc32)nnc1-c1ccco1 (configuration not stated) | 4.67 |
| CC(C)c1ccc(OCc2ccc(C(=O)N3CCN(c4ccccn4)CC3)cc2)cc1 | 5.09 |
| O=C(COc1ccccc1Br)c1ccc(O)cc1O | 4.88 |
| COc1c(N2CCNC(C)C2)c(F)cc2c(=O)c(C(=O)O)cn(C3CC3)c12 (configuration not stated) | > 6.70 |
| Cn1c(CSc2nc3ccccc3s2)nc2ccccc21 | 4.65 |
| Cc1cc(C)c(C#N)c(SCS(=O)c2ccc(C(C)(C)C)cc2)n1 (configuration not stated) | 4.40 |
| COc1ccc2nc(N3CCC(C)CC3)c(C#N)cc2c1 | 4.54 |
| CCc1c(C(=O)Nc2ncn(Cc3cccc(C)c3)n2)csc1C | 4.54 |

| SMILES | pIC50 |
| --- | --- |
| Clc1ccc(OCCCc2nc(-c3cccnc3)no2)c(Cl)c1 | 4.76 |
| Cc1cc(Cl)ccc1OC(C)C(=O)Nc1ccccc1N1CCOCC1 (configuration not stated) | 5.07 |
| CCc1cc2c3c(c(=O)oc2cc1O)CCCC3 | 4.48 |
| COC(=O)c1ccc(Oc2nc(N3CCCCC3)nc(N3CCOCC3)n2)cc1 | 4.69 |
| COC(=O)c1ccc(/C(O)=C(\C#N)c2nc3ccccc3s2)cc1 | 5.60 |
| N=c1n(Cc2ccccc2)c2ccccc2n1CC(O)COc1ccccc1 (configuration not stated) | 4.67 |
| Cc1ccc(S(=O)(=O)Nc2cccc(-c3cn4ccsc4n3)c2)cc1 | 4.81 |
| Cc1noc(C)c1S(=O)(=O)N(CCc1ccccc1)Cc1ccccc1 | 4.78 |
| CN(C)C1(c2nnnn2CCOC(=O)Nc2ccc(Cl)cc2)CCCCC1 | 5.08 |
| Clc1ccc(C2=Nn3c(nnc3-c3n[nH]c4c3CCC4)SC2)cc1Cl | 4.96 |
| O=C(NC1CCCCC1)c1sc(=S)n2c1[nH]c(=O)c1ccccc12 | 6.08 |
| CCOc1ccc(N(CC(=O)Nc2cccc(OC)c2)S(=O)(=O)c2c(C)noc2C)cc1 | 4.64 |
| Oc1c(C(c2ccco2)N2CCN(C(c3ccccc3)c3ccccc3)CC2)sc2ncnn12 (configuration not stated) | 4.88 |
| S=C(c1ccc(-c2ccc(Cl)c(Cl)c2)o1)N1CCOCC1 | 4.95 |
| COc1cc(-c2nc(-c3cccc(C)c3)no2)cc(OC)c1OC | 4.91 |
| CCCCn1c(N2CCC(Cc3ccccc3)CC2)nc2c1c(=O)[nH]c(=O)n2C | 5.22 |
| O=C(CSc1nnnn1C1CCCCC1)Nc1cccc(NC(=O)c2ccco2)c1 | 4.81 |
| C=C(C)COc1ccc(-c2n[nH]c(C)c2-c2ccccc2OC)c(O)c1 | 4.87 |
| Cc1ccc(-n2c(C)cc(C(=O)COC(=O)c3c(C)noc3C)c2C)cc1 | 5.25 |
| O=C(N1CCN(c2ccccc2F)CC1)C12CC3CC(CC(C3)C1)C2 | 4.73 |
| COc1ccc(OC)c(C(=O)COC(=O)c2cc(C)oc2C)c1 | 4.60 |
| COc1cc2cc(C(c3nnnn3C3CCCCC3)N(C)C3CCCCC3)c(=O)[nH]c2cc1OC (configuration not stated) | 5.01 |
| CCOC(=O)Cc1nnc2c(Nc3ccc(Cl)cc3)nc3nonc3n12 | 5.43 |

| SMILES | pIC50 |
| --- | --- |
| COc1ccc2nc(NC(=O)C3CCCN(S(=O)(=O)c4cccs4)C3)sc2c1 (configuration not stated) | 4.58 |
| Cc1ccc2cc(CN(Cc3ccc(F)cc3)Cc3nnnn3C3CCCC3)c(=O)[nH]c2c1 | 4.89 |
| COc1ccccc1-c1nnc(NC(=O)c2ccc(S(=O)(=O)N(C)C)cc2)o1 | 5.42 |
| c1ccc(-c2nc(N3CCCCCC3)nc(-n3ccnc3)n2)cc1 | 5.11 |
| COc1ccc2[nH]c(=O)c(CN(C(=O)NC3CCCCC3)C3CCCCC3)cc2c1 | 4.71 |
| CC(=O)OCC1=C(C(=O)O)N2C(=O)[C@@H](NC(=O)Cc3cccs3)[C@H]2SC1 | 6.00 |
| COc1ccccc1OCC(=O)N(Cc1nc(-c2ccccc2)no1)C1CCCCC1 | 4.90 |
| CC1CCC2C(C1)c1sc(=O)[nH]c1SC2(C)C (configuration not stated) | 5.11 |
| Cc1ccc2c(CC(=O)OCc3nc(N)nc(Nc4ccccc4C)n3)coc2c1 | 5.00 |
| CC(C)(C)C(=O)Cn1c(=N)n(Cc2ccccc2)c2ccccc21 | 4.76 |
| CCOC(=O)c1cc2sc(C)cc2n1C(C)C(=O)OCC (configuration not stated) | 4.22 |
| COC(=O)CSc1nc(N2CCCCC2)c2c(c1C#N)CCCC2 | 4.90 |
| CCC(Sc1nnc(-c2ccc(C)c(Cl)c2)n1CC)C(=O)Nc1nccs1 (configuration not stated) | 4.83 |
| CCc1ccccc1N(CC)C(=O)CCc1nc(-c2ccc(C)cc2)no1 | 4.95 |
| COc1ccc2[nH]c3c(=O)n(CCCCC(=O)N4CCCC4)c(=S)[nH]c3c2c1 | 6.12 |
| Cc1cccc(N(C)C(=O)c2cc3cc4ccc(C)cc4nc3o2)c1 | 4.62 |
| Oc1ccccc1-c1cc(-c2ccc3c(c2)OCCO3)n[nH]1 | 5.09 |
| CCOC(=O)N1CCN(c2nc3ccccc3nc2C(C#N)S(=O)(=O)c2ccc(C)cc2)CC1 (configuration not stated) | 5.10 |
| Clc1ccc(Nc2nc(-c3cccs3)cs2)nc1 | 4.10 |
| O=C(CN(C1CC1)S(=O)(=O)c1ccc(S(=O)(=O)NC2CCCCC2)cc1)Nc1ccccc1 | 4.98 |

From PubChem BioAssay AID617 (SRMLSC, 2007)
